Measured values published in ChEMBL document CHEMBL2331243, “Discovery and mechanism study of SIRT1 activators that promote the deacetylation of fluorophore-labeled substrate” (J Med Chem, 2013).
Positions count from the first letter of the chain named. Activity calls are given as the source filed them. The rule behind the calls is not given here.

Legend:
[1] = biological target: T1, NAD-dependent protein deacetylase sirtuin-1 (Homo sapiens) (UniProt Q96EB6); test: Activation of N-terminal His6-tagged SIRT1 (156 to 664 amino acid residues) (unknown origin) expressed in Escherichia coli BL21(DE3) using ac-RHKKac-NH2 as substrate after 45 mins by HPLC analysis
T1 sequence (whole entry): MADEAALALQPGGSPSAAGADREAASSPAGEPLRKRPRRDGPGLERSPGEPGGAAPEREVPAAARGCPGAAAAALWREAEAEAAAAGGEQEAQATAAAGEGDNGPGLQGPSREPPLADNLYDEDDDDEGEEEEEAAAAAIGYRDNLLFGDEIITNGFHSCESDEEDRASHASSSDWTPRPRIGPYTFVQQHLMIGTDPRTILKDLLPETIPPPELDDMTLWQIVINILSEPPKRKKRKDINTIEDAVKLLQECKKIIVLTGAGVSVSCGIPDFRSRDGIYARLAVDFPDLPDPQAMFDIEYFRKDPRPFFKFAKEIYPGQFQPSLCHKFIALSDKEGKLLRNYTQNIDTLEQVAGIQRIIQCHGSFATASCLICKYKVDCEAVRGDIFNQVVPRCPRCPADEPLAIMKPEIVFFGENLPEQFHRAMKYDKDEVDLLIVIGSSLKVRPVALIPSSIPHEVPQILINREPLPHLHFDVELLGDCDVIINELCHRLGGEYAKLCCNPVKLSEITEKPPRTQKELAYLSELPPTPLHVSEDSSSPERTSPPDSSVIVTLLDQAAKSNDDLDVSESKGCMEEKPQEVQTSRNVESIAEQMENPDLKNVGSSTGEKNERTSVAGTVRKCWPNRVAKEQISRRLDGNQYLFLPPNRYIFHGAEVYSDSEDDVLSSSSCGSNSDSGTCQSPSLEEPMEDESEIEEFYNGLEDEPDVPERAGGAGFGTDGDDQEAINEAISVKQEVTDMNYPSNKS

[2] = biological target: T1, NAD-dependent protein deacetylase sirtuin-1 (Homo sapiens); test: Activation of SIRT1 in human MCF7 cells assessed as reduction in doxorubicin-induced acetyl-p53 level at >100 uM after 6 hrs by Western blotting analysis; type: cell-based
How it was run: (§1)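 MCF-7 cells were seeded at 1 × 10⁵ in DMEM with 10% fetal calf serum and grown 24 h at 37 °C, 5% CO₂. They then got gradient compound concentrations with 0.1 μM trichostatin and 5 μM doxorubicin for 6 h, then lysis. 50 μg protein was run on a 9% gel and blotted with polyclonal anti-acetyl-p53 (Lys382) at 4 °C overnight, with HRP anti-rabbit detection.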

[3] = biological target: T1, NAD-dependent protein deacetylase sirtuin-1 (Homo sapiens); test: Activation of N-terminal His6-tagged SIRT1 (156 to 664 amino acid residues) (unknown origin) expressed in Escherichia coli BL21(DE3) using ac-RHKKac-AMC as substrate at 50 uM after 45 mins by fluorimetric analysis relative to control
How it was run: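 Fluorogenic deacetylation screen: 1 μM SIRT1 with 750 μM NAD⁺ and 31.25 μM ac-RHKK_ac-AMC in Tris buffer (25 mM Tris, 137 mM NaCl, 2.7 mM KCl, 1 mM MgCl₂, pH 8.0). Compounds at 50 μM from DMSO stocks; DMSO alone as blank. Trypsin then releases AMC from deacetylated peptide; fluorescence read at 340/490 nm.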

[4] = biological target: T1, NAD-dependent protein deacetylase sirtuin-1 (Homo sapiens); test: Activation of SIRT1 in human MCF7 cells assessed as reduction in doxorubicin-induced acetyl-p53 level at <100 uM after 6 hrs by Western blotting analysis; type: cell-based
How it was run: as §1

[5] = system: T2, NAD-dependent protein deacetylase sirtuin-1 (Homo sapiens), Q96EB6 [R446A]; test: Activation of SIRT1 R446A mutant (unknown origin) at 50 uM relative to control
T2 sequence (whole entry): T1 sequence (whole entry) with R446A
How it was run: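 SIRT1 R446A mutant made by site-directed mutagenesis, expressed in E. coli and purified on Ni-NTA. Fluorescent deacetylation assay used 1 μM enzyme, 750 μM NAD⁺, 31.25 μM ac-RHKK_ac-AMC and 50 μM compound versus DMSO, in Tris buffer pH 8.0. Trypsin released AMC from deacetylated peptide, read at ex 340/em 490 nm.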

[6] = biological target: T3, NAD-dependent protein deacetylase sirtuin-2 (Homo sapiens, UniProt Q8IXJ6); test: Activation of at N-terminal GST-tagged SIRT2 (34 to 356 amino acid residues) (unknown origin) expressed in Escherichia coli BL21(DE3) using ac-RHKKac-AMC as substrate after 45 mins by fluorometric analysis
T3 sequence (Q8IXJ6 whole entry): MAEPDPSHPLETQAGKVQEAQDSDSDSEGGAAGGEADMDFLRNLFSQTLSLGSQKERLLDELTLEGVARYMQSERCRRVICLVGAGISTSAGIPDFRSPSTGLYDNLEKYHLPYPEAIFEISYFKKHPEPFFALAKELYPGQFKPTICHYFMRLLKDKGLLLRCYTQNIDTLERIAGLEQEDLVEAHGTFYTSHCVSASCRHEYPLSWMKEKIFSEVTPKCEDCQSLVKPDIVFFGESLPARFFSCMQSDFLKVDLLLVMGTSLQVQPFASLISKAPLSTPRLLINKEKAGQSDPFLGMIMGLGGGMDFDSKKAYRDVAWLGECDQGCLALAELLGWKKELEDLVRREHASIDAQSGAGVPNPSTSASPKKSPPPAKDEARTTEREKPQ
How it was run: (§2)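 Fluorescent deacetylation assay in 25 mM Tris, 137 mM NaCl, 2.7 mM KCl, 1 mM MgCl₂, pH 8.0, with 750 μM NAD⁺ and 31.25 μM ac-RHKK_ac-AMC. Enzyme was 3.6 μM SIRT3 or 4.2 μM GST-SIRT2, set to match SIRT1 activity. Trypsin released AMC from the deacetylated peptide, read at ex 340 / em 490 nm. Compounds were added from DMSO (DMSO as blank): single point at 50 μM, or 3-fold DMSO dilution series. EC1.5 (concentration giving 50% activity increase) and maximum activation were fitted to a dose–response function.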

[7] = biological target: T4, NAD-dependent protein deacetylase sirtuin-3, mitochondrial (Homo sapiens, UniProt Q9NTG7); test: Activation of N-terminal His6-tagged SIRT3 (118 to 399 amino acid residues) (unknown origin) expressed in Escherichia coli BL21(DE3) using ac-RHKKac-AMC as substrate after 45 mins by fluorometric analysis
T4 sequence (Q9NTG7 whole entry): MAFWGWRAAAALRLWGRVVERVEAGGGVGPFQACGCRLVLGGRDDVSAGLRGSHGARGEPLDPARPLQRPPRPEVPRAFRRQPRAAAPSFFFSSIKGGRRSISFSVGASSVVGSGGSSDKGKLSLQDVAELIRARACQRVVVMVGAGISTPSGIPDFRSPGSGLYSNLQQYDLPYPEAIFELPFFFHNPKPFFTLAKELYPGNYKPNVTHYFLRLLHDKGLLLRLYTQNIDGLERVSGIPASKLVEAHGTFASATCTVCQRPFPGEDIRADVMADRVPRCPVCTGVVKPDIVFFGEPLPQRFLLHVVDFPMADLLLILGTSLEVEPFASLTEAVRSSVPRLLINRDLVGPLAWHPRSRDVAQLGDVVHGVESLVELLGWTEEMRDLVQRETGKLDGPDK
How it was run: as §2

[8] = biological target: T5, NAD-dependent protein deacetylase sirtuin-3, mitochondrial (Homo sapiens) (UniProt Q9NTG7); test: Activation of N-terminal His6-tagged SIRT3 (118 to 399 amino acid residues) (unknown origin) expressed in Escherichia coli BL21(DE3) using ac-RHKKac-AMC as substrate at 50 uM after 45 mins by fluorometric analysis relative to control
T5 sequence (whole entry): T4 sequence (Q9NTG7 whole entry)
How it was run: as §2

[9] = biological target: T6, NAD-dependent protein deacetylase sirtuin-2 (Homo sapiens) (UniProt Q8IXJ6); test: Activation of at N-terminal GST-tagged SIRT2 (34 to 356 amino acid residues) (unknown origin) expressed in Escherichia coli BL21(DE3) using ac-RHKKac-AMC as substrate at 50 uM after 45 mins by fluorometric analysis relative to control
T6 sequence (whole entry): T3 sequence (Q8IXJ6 whole entry)
How it was run: as §2

[10] = biological target: T7, NAD-dependent protein deacetylase sirtuin-1 (Homo sapiens, UniProt Q96EB6); test: Activation of N-terminal His6-tagged SIRT1 (156 to 664 amino acid residues) (unknown origin) expressed in Escherichia coli BL21(DE3) using ac-RHKKac-AMC as substrate after 45 mins by fluorometric analysis
T7 sequence (Q96EB6 whole entry): T1 sequence (whole entry)

Row | SMILES | Activity [1] | Activity [2] | max activation [3] | Activity [4] | max activation [5] | EC50 [6] | EC50 [7] | max activation [8] | max activation [9] | EC50 [10]
1 | Oc1ccc(/C=C/c2cc(O)cc(O)c2)cc1 | inactive | Active | 802% | inactive | 239% |  |  |  |  | 
2 | O=C(N/N=C/c1cc(Br)c(O)c(Br)c1O)c1ccc2cc(-c3ccccc3)ccc2c1 |  |  | 194% |  |  | 11.6 µM | 28.6 µM | 199% | 257% | 1.8 µM
